# In ChEMBL document CHEMBL5331128, “Alicyclic Ring Size Variation of 4-Phenyl-2-naphthoic Acid Derivatives as P2Y14 Receptor Antagonists” (J Med Chem, 2023):
# The source made the active and inactive calls.
# Experiments:
# [1] = test system: Mus musculus; assay: Antiallodynic activity in CCI surgery neuropathic pain Hsd:ICR mouse model assessed as reversal of mechano-allodynia by measuring paw withdrawal threshold at 10 micromol/kg,po and measured at 1 hrs by von frey test; type: functional, organism-based; conditions: dose 10.0 µmol/kg
# Procedure, shortened: (§1)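 CCI neuropathic pain in adult male CD-1 mice. Single oral gavage dose of 10 μmol/kg on day 7 post-surgery. Vehicle 5% DMSO + 10% (Kolliphor HS 15:DMSO 5:95) in 0.5% methylcellulose, 0.2 mL. Von Frey paw withdrawal threshold on both hindpaws. Mean ± SD; two-way ANOVA with Dunnett's test.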
# [2] = Stability in human plasma assessed as half life at 1 uM and measured at 120 mins by LC-MS/MS analysis; type: ADME, cell-free
# [3] = Stability in mouse plasma assessed as half life at 1 uM and measured at 120 mins by LC-MS/MS analysis; type: ADME, cell-free
# [4] = target: 5-hydroxytryptamine receptor 1B (Homo sapiens, UniProt P28222); assay: Displacement of [3H]-5-CT from human 5-HT1B receptor assessed as inhibition constant by radioligand displacement assay
# [5] = target: Sigma intracellular receptor 2 (Homo sapiens, UniProt Q5BJF2); assay: Displacement of [3H]-DTG from human sigma 2 receptor assessed as inhibition constant by radioligand displacement assay
# [6] = Selectivity ratio, ratio of IC50 for displacement of fluorescent tracer 4-(4-(1-(4-(1-(6-(3-carboxylato-4-(3-iminio-3H-xanthen-9-yl)benzamido)hexyl)-4,5-dihydro-1H-pyrrol-3-yl)butyl)piperidin-1-ium-4-yl)phenyl)-7-(4-(trifluoromethyl)phenyl)-2-naphthoate from mouse P2Y14R stably expressed in human HEK293 cells to IC50 for displacement of fluorescent tracer 4-(4-(1-(4-(1-(6-(3-carboxylato-4-(3-iminio-3H-xanthen-9-yl)benzamido)hexyl)-4,5-dihydro-1H-pyrrol-3-yl)butyl)piperidin-1-ium-4-yl)phenyl)-7-(4-(trifluoromethyl)phenyl)-2-naphthoate from human P2Y14R stably expressed in CHO cells; type: cell-based
# [7] = target: T1, P2Y purinoceptor 14 (Mus musculus, UniProt Q9ESG6); assay: (§2) Displacement of fluorescent tracer 4-(4-(1-(4-(1-(6-(3-carboxylato-4-(3-iminio-3H-xanthen-9-yl)benzamido)hexyl)-4,5-dihydro-1H-pyrrol-3-yl)butyl)piperidin-1-ium-4-yl)phenyl)-7-(4-(trifluoromethyl)phenyl)-2-naphthoate from mouse P2Y14R stably expressed in human HEK293 cells by flow cytometry; type: cell-based
# T1 sequence (Q9ESG6 whole entry): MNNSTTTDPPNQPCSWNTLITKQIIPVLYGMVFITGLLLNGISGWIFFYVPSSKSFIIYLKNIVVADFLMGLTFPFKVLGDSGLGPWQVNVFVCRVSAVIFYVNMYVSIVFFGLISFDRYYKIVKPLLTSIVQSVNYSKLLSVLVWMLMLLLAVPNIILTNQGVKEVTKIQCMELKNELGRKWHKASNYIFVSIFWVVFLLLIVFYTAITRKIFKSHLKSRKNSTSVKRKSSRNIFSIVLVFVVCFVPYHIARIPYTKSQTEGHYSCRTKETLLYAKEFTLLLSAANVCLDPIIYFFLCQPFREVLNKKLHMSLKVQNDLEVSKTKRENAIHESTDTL
# Procedure, shortened: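 Whole-cell competitive binding: CHO cells expressing hP2Y14R (or HEK-293 cells expressing mP2Y14R) incubated with AlexaFluor488-labelled antagonist tracer at 20 nM. […] Ki derived by dividing IC50 by 1.72.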
# [8] = target: T2, P2Y purinoceptor 14 (Homo sapiens, UniProt Q15391); assay: as §2, with “human” for “mouse”, “CHO” for “human HEK293”, “cells assessed as inhibition constant” for “cells”; type: cell-based
# T2 sequence (Q15391 whole entry): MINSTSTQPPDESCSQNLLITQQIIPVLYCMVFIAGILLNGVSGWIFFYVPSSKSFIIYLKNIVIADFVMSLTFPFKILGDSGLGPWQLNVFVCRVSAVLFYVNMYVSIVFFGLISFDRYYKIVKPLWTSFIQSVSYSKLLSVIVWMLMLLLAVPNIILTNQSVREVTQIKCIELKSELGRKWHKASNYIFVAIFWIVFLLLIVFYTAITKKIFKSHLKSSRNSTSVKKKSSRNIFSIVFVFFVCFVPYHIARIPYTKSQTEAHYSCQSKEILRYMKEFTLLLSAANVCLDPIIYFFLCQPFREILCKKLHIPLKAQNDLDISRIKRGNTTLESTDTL
# Procedure, shortened: (§3)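 Whole-cell competitive binding: CHO cells expressing hP2Y14R (or HEK-293 cells expressing mP2Y14R) incubated with AlexaFluor488-labelled antagonist tracer at 20 nM.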
# [9] = target: T3, Muscarinic acetylcholine receptor M5 (Homo sapiens, UniProt P08912); assay: Displacement of […] from human muscarinic M5 receptor assessed as inhibition constant by radioligand displacement assay
# T3 sequence (P08912 whole entry): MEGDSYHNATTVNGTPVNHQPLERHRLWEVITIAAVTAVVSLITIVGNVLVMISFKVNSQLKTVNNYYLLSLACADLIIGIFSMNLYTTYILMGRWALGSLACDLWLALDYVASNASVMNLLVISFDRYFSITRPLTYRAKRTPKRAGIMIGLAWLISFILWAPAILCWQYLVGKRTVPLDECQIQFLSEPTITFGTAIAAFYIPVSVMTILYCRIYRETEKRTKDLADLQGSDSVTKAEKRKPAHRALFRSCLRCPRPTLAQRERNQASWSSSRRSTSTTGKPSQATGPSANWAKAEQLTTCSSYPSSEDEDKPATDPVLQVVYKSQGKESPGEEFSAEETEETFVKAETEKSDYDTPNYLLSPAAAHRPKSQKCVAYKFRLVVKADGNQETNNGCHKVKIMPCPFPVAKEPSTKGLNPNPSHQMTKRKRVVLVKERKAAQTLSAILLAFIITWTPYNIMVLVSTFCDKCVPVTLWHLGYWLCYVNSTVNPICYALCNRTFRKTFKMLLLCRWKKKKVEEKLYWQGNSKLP
# [10] = target: Beta-3 adrenergic receptor (Homo sapiens, UniProt P13945); assay: Displacement of [125I]-Pindolol from human adrenergic beta3 receptor assessed as inhibition constant by radioligand displacement assay
# [11] = Lipophilicity, log D of compound at pH 7.4 incubated for 20 hrs by HPLC analysis; type: physicochemical; conditions: buffer
# [12] = target: T4, Alpha-1B adrenergic receptor (Homo sapiens, UniProt P35368); assay: Displacement of [3H]-Prazosin from human adrenergic alpha1B receptor assessed as inhibition constant by radioligand displacement assay
# T4 sequence (P35368 whole entry): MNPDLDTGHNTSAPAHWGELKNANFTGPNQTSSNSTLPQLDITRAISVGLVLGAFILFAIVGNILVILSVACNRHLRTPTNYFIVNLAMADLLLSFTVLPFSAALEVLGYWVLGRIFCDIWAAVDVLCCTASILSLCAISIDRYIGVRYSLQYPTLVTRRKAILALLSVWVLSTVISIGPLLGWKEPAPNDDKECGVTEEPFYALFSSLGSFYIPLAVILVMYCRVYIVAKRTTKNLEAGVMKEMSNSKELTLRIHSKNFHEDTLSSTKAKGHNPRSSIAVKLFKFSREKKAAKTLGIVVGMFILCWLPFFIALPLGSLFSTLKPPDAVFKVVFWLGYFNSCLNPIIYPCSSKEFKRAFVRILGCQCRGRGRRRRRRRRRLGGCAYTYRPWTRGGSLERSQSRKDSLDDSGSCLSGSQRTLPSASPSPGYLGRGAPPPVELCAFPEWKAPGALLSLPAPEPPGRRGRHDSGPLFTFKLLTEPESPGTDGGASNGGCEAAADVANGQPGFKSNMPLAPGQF
# [13] = target: Histamine H1 receptor (Homo sapiens, UniProt P35367); assay: Displacement of [3H]-Pyrilamine from human histamine H1 receptor assessed as inhibition constant by radioligand displacement assay
# [14] = Antagonist activity at chimpanzee P2Y14R stably expressed in human HEK cells assessed as inhibition of UDP-glucose induced Ca2+ signaling incubated for 20 mins by FLIPR analysis; type: cell-based; conditions: Pan troglodytes, HEK293, 20 min
# [15] = test system: Mus musculus; assay: Antiallodynic activity in CCI surgery neuropathic pain Hsd:ICR mouse model assessed as reversal of mechano-allodynia by measuring paw withdrawal threshold at 10 micromol/kg,ip and measured upto 5 days by von frey test; type: functional, organism-based; conditions: dose 10.0 µmol/kg, time <= 5.0 day
# Procedure, shortened: (§4)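 CCI neuropathic pain in adult male Hsd:ICR (CD-1) mice (20–30 g). Single i.p. injection on day 7 after sciatic nerve constriction, at peak pain. Vehicle 10% (Kolliphor HS 15:DMSO 5:95) in saline, 0.2 mL. Paw withdrawal threshold by von Frey filaments on ipsilateral and contralateral hindpaws. Mean ± SD; two-way ANOVA with Dunnett's test versus day 0 and day 7.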
# [16] = test system: Mus musculus; assay: Antiallodynic activity in CCI surgery neuropathic pain Hsd:ICR mouse model assessed as reversal of mechano-allodynia by measuring paw withdrawal threshold at 10 micromol/kg,ip and measured at 3 hrs by von frey test; type: functional, organism-based; conditions: dose 10.0 µmol/kg; procedure, shortened: as §4
# [17] = target: T5, Alpha-2A adrenergic receptor (Homo sapiens, UniProt P08913); assay: Displacement of [3H]-Rauwolscine from human adrenergic alpha2A receptor assessed as inhibition constant by radioligand displacement assay
# T5 sequence (P08913 whole entry): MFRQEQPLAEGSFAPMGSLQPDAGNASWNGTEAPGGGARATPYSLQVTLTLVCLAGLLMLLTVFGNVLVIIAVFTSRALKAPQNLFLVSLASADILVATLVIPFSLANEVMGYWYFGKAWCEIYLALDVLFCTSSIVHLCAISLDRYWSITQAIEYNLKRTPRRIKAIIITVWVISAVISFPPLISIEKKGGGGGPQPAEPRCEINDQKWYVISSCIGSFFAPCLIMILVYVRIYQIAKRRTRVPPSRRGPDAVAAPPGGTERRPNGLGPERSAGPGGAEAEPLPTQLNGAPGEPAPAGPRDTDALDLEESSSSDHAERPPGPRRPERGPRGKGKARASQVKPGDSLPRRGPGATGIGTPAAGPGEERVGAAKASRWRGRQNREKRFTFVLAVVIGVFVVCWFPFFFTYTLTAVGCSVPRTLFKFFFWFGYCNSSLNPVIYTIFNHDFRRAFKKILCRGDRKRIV
# [18] = test system: Mus musculus; assay: Antiallodynic activity in CCI surgery neuropathic pain Hsd:ICR mouse model assessed as reversal of mechano-allodynia by measuring paw withdrawal threshold at 10 micromol/kg,po and measured upto 6 hrs by von frey test; type: functional, organism-based; conditions: dose 10.0 µmol/kg; procedure, shortened: as §1
# [19] = target: Sigma non-opioid intracellular receptor 1 (Homo sapiens, UniProt Q99720); assay: Displacement of [3H]-Pentazocine from human sigma 1 receptor assessed as inhibition constant by radioligand displacement assay
# [20] = target: T6, P2Y purinoceptor 14 (Homo sapiens) (UniProt Q15391); assay: Binding affinity to human P2Y14R stably expressed in CHO cells at 2 to 20000 nM by flow cytometry; type: cell-based; conditions: dose 2-20000 nM
# T6 sequence (whole entry): T2 sequence (Q15391 whole entry)
# Procedure, shortened: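 Whole CHO cells expressing hP2Y14R. Binding of an AlexaFluor-free JaneliaFluor 646 tracer conjugate was tested at final concentrations of 2, 100, 500 and 20,000 nM, under conditions similar to the AlexaFluor488 tracer assay (20 nM). Specific binding was read by flow cytometry.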
# [21] = target: T2, P2Y purinoceptor 14; assay: Displacement of fluorescent tracer 4-(4-(1-(4-(1-(6-(3-carboxylato-4-(3-iminio-3H-xanthen-9-yl)benzamido)hexyl)-4,5-dihydro-1H-pyrrol-3-yl)butyl)piperidin-1-ium-4-yl)phenyl)-7-(4-(trifluoromethyl)phenyl)-2-naphthoate from human P2Y14R stably expressed in CHO cells by flow cytometry; type: cell-based; procedure, shortened: as §3
# [22] = target: T6, P2Y purinoceptor 14 (Homo sapiens); assay: Displacement of fluorescent tracer 4-(4-(1-(4-(1-(6-(3-carboxylato-4-(3-iminio-3H-xanthen-9-yl)benzamido)hexyl)-4,5-dihydro-1H-pyrrol-3-yl)butyl)piperidin-1-ium-4-yl)phenyl)-7-(4-(trifluoromethyl)phenyl)-2-naphthoate from human P2Y14R stably expressed in CHO cells upto 100 uM by flow cytometry; type: cell-based
# Chain of 5-hydroxytryptamine receptor 1B (P28222 whole entry): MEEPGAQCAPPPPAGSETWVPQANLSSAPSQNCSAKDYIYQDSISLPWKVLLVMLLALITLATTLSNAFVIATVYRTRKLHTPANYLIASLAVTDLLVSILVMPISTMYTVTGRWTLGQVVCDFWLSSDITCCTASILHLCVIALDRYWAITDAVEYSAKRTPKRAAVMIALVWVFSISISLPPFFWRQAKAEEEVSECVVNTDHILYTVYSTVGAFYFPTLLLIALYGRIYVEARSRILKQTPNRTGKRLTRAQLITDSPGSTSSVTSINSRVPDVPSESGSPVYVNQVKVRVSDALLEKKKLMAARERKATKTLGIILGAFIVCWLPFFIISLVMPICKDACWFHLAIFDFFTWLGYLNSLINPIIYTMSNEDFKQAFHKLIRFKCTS
# Chain of Beta-3 adrenergic receptor (P13945 whole entry): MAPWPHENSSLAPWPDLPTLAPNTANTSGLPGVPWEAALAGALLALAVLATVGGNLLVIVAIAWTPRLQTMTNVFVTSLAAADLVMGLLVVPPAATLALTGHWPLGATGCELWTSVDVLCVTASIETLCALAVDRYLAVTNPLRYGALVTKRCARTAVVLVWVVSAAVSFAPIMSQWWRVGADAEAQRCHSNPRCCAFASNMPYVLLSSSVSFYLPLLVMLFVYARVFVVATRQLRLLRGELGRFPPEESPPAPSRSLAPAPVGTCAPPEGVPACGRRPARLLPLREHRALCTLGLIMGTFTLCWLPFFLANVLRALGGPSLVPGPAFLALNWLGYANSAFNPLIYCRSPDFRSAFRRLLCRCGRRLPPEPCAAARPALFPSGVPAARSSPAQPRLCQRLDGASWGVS
# Chain of Histamine H1 receptor (P35367 whole entry): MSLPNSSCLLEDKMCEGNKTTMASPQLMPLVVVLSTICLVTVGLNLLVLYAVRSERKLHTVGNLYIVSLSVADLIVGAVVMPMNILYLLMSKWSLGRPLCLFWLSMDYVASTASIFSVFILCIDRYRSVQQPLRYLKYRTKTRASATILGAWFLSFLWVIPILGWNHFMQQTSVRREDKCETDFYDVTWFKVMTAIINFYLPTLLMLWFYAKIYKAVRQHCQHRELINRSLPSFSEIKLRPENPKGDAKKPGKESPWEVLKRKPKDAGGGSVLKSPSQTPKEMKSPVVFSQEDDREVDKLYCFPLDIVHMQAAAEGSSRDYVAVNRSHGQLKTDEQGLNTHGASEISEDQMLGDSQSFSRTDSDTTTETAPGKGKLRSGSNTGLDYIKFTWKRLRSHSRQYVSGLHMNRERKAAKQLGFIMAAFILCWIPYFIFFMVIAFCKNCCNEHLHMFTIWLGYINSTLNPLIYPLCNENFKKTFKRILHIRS
# Chain of Sigma intracellular receptor 2 (Q5BJF2 whole entry): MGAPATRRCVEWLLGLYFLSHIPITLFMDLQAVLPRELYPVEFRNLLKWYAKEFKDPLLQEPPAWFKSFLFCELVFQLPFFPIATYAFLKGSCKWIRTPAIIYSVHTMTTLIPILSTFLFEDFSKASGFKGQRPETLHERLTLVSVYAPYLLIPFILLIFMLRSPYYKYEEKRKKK
# Chain of Sigma non-opioid intracellular receptor 1 (Q99720 whole entry): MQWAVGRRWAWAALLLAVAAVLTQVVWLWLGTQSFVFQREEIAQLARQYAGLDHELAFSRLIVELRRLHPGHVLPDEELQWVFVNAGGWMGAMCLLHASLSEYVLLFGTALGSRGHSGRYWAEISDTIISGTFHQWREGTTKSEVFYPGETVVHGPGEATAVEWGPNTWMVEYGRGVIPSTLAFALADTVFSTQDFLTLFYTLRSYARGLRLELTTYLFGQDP
compound,measurement,setting,value
O=C(O)c1cc(-c2ccc(C3CCNCC3)cc2)c2ccc(-c3ccc(C(F)(F)F)cc3)cc2c1 [PPTN],Activity,[1],Active
same,half-life at 1 µM,[2],> 720 min
same,half-life at 1 µM,[3],1.5 min
O=C(O)c1cc(-c2ccc(C3=CC4(CNC4)C3)cc2)c2ccc(-c3ccc(C(F)(F)F)cc3)cc2c1,Ki,[4],6.7 µM
same,Ki,[5],2200 nM
same,Ratio IC50,[6],1.64
same,IC50,[7],15.9 nM
same,Ki,[8],5.63 nM
same,Ki,[9],5 µM
same,Ki,[10],6.8 µM
same,logD at 20 h,[11],1.9
same,Ki,[12],7.3 µM
same,Ki,[13],5.6 µM
O=C(O)c1cc(-c2ccc(C3(O)CCNCC3)cc2)c2ccc(-c3ccc(C(F)(F)F)cc3)cc2c1,IC50,[14],6.3 nM
O=C(O)c1cc(-c2ccc(C3(O)C[C@H]4CNC[C@@H]4C3)cc2)c2ccc(-c3ccc(C(F)(F)F)cc3)cc2c1 (racemic),Ki,[4],5.4 µM
same,Activity,[15],Active
same,Ratio IC50,[6],0.715
same,Activity,[16],Active
same,IC50,[7],6.78 nM
same,Ki,[8],5.51 nM
same,Ki,[17],5.7 µM
same,logD at 20 h,[11],1.1
same,Activity,[18],Active
same,Ki,[12],6.4 µM
O=C(O)c1cc(-c2ccc(C3CCCNCC3)cc2)c2ccc(-c3ccc(C(F)(F)F)cc3)cc2c1 (racemic),Ki,[4],4.5 µM
same,Activity,[15],Active
same,Ki,[5],2800 nM
same,Ki,[19],890 nM
same,Ratio IC50,[6],2.68
same,IC50,[7],25.7 nM
same,Ki,[8],5.57 nM
same,Ki,[10],6.6 µM
same,logD at 20 h,[11],2.1
same,Activity,[18],Active
same,Ki,[13],2.8 µM
C[Si]1(C)C2=CC(=[N+]3CCC3)C=CC2=C(c2cc(C(=O)NCCCCCCn3cc(CCCCN4CCC(c5ccc(-c6cc(C(=O)O)cc7cc(-c8ccc(C(F)(F)F)cc8)ccc67)cc5)CC4)nn3)ccc2C(=O)[O-])c2ccc(N3CCC3)cc21,Activity,[20],inactive
same,Ki,[8],9240 nM
same,IC50,[21],25.9 µM
O=C(Cc1ccc(C(F)(F)F)cc1)Nc1cccc(-c2nc3cc(Cl)ccc3o2)c1,Activity,[22],inactive
